From ChEMBL document CHEMBL5260803, “Discovery of Novel, Orally Bioavailable β-Amino Acid Azaindole Inhibitors of Influenza PB2” (ACS Med Chem Lett, 2017)
Activity calls are given as the source filed them. No cut-off for these calls is given here.

Tests used:
Influenza A virus [1] = assay: Antiviral activity against Influenza A virus A/PR/8/34 infected in MDCK cells assessed as reduction in viral RNA level incubated for 20 hrs by bDNA hybridization method; assay type: functional; details: A/PR/8/34, MDCK
Method in brief: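 Branched-DNA read-out of viral RNA in infected cells. EC90 is the compound concentration at which viral RNA equals 10% of that in control wells.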

[2] = molecular target: Polymerase basic protein 2 (Influenza A virus (strain A/Puerto Rico/8/1934 H1N1), UniProt P03428); assay: Binding affinity to full length Influenza A virus PB2 cap-binding domain assessed as dissociation constant incubated for 60 mins by fluorescence polarization assay
Polymerase basic protein 2, sequence (P03428 whole entry, the tested form may be a part): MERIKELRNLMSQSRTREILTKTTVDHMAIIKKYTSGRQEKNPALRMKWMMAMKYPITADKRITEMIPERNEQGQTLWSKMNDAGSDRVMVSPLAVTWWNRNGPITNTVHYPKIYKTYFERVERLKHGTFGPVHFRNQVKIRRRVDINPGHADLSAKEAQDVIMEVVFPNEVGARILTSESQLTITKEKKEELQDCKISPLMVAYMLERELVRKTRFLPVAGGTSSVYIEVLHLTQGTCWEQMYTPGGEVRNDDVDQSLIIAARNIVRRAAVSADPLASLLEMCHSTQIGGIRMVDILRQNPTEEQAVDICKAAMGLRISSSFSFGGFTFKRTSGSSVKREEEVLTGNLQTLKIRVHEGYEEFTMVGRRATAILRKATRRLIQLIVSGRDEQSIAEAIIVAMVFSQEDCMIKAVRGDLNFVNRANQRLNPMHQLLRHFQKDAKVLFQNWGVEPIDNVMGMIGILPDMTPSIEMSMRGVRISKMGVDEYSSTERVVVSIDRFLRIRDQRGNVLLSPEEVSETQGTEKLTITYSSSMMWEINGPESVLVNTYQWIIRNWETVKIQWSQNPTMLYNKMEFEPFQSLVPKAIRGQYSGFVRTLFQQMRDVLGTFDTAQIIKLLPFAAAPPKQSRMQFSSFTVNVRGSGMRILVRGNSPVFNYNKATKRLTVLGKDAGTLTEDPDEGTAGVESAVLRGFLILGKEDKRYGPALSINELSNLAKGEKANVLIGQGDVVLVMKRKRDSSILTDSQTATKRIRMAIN
Method in brief: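 Fluorescence polarization competition binding assay against the cap-binding domain of the PB2 subunit, giving Kd.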

[3] = AUC in mouse at 30 mg/kg, po; assay type: ADME, organism-based; parameters: dose 30 mg/kg, route po; details: in vivo
[4] = Cmax in mouse at 30 mg/kg, po; assay type: ADME, organism-based; parameters: dose 30 mg/kg, route po; details: in vivo
[5] = Stability in rat S9 fraction assessed as compound remaining at 1 uM; assay type: ADME, subcellular; details: read-out: Stability
[6] = Stability in human S9 fraction assessed as compound remaining at 1 uM; assay type: ADME, subcellular; details: read-out: Stability
Influenza A virus [7] = assay: Antiviral activity against Influenza A virus A/PR/8/34 infected in BALB/C mouse model assessed as increase in survival at 10 to 60 mg/kg, po administered twice daily for 10 days from 48 hrs post-infection and measured for 21 days; assay type: functional, organism-based; details: dose 10-60 mg/kg, time 21.0 day
Method in brief: (§1)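 Male BALB/c mice, 8 per group, inoculated intranasally with mouse-adapted A/PR/8/34 at 5e3 TCID50/mouse. Oral dosing twice daily for 10 days, starting 48 h after infection, at 10, 30 or 60 mg/kg. Survival and body weight were tracked against untreated controls.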

Influenza A virus [8] = assay: Antiviral activity against Influenza A virus A/PR/8/34 infected in BALB/C mouse model assessed as increase in survival at 10 mg/kg, po administered twice daily for 10 days from 48 hrs post-infection and measured for 21 days; assay type: functional, organism-based; details: time 21.0 day; method in brief: as §1
[9] = Clearance in rat at 1 mg/kg, iv; assay type: ADME, organism-based; details: in vivo
[10] = Half-life in rat at 1 mg/kg, iv; assay type: ADME, organism-based; details: in vivo
[11] = AUC in rat at 3 mg/kg, po; assay type: ADME, organism-based; parameters: dose 3 mg/kg, route po; details: in vivo
Influenza A virus [12] = assay: Antiviral activity against oseltamivir sensitive Influenza A virus A/Georgia/17/2006 (H1N1) infected in MDCK cells incubated for 72 hrs by cell protection assay; assay type: functional, organism-based
Method in brief: (§2)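 MDCK cells incubated with test compound and influenza A virus for 72 h. EC50 is the concentration giving 50% cell protection, reported as the mean of N=3. Oseltamivir resistant or sensitive status was assigned by externally validated phenotypic or genetic analysis.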

Influenza A virus [13] = assay: Antiviral activity against oseltamivir sensitive Influenza A virus A/[…]/8/34 (H1N1) infected in MDCK cells incubated for 72 hrs by cell protection assay; assay type: functional, organism-based; method in brief: as §2
Influenza A virus [14] = assay: Antiviral activity against oseltamivir sensitive Influenza A virus A/Henan/Jinshui/147/2007 (H3N2) infected in MDCK cells incubated for 72 hrs by cell protection assay; assay type: functional, organism-based; method in brief: as §2
Influenza A virus [15] = assay: Antiviral activity against oseltamivir sensitive Influenza A virus A/California/07/2009 (H1N1) infected in MDCK cells incubated for 72 hrs by cell protection assay; assay type: functional, organism-based; method in brief: as §2
Influenza A virus [16] = assay: Antiviral activity against oseltamivir sensitive Influenza A virus A/Vietnam/1203/2004 (H5N1) infected in MDCK cells incubated for 72 hrs by cell protection assay; assay type: functional, organism-based
[17] = Toxicity in BALB/C mouse model of influenza infected with Influenza A virus A/PR/8/34 assessed as body weight loss administered orally twice daily for 10 days from 48 hrs post-infection and measured for 21 days; details: in vivo, po, 504 h, dose 10-60 mg/kg, time 21 day; method in brief: as §1

Structure (SMILES)	EC90 (Influenza A virus [1])	Kd [2]	further results
CCC(C)(C)[C@@H](CC(=O)O)Nc1nc(-c2c[nH]c3ncc(F)cc23)ncc1F	60 nM	< 3 nM	–
C[C@](CC(=O)O)(Nc1nc(-c2c[nH]c3ncc(F)cc23)ncc1F)C1CCC1	10 nM	< 3 nM	AUC [3]: 6700 ng·h/mL; Cmax [4]: 7400 ng/mL; remaining at 1 µM [5]: 100%; remaining at 1 µM [6]: 94%; Activity (Influenza A virus [7]): Active
CC(C)(C)[C@H](CC(=O)O)Nc1nc(-c2c[nH]c3ncc(F)cc23)ncc1F	> 6650 nM	150 nM	–
CC1([C@@H](CC(=O)O)Nc2nc(-c3c[nH]c4ncc(F)cc34)ncc2F)CCCC1	20 nM	< 3 nM	–
CC(C)(C)[C@H](CC(=O)O)Nc1nc(-c2c[nH]c3ncc(Cl)cc23)ncc1F	> 3300 nM	200 nM	–
CC1(C(CC(=O)O)Nc2nc(-c3c[nH]c4ncc(F)cc34)ncc2F)CCCCC1 (racemic)	120 nM	< 3 nM	–
CC(C)[C@@H](CC(=O)O)Nc1nc(-c2c[nH]c3ncc(F)cc23)ncc1F	590 nM	–	–
O=C(O)C[C@@H](Nc1nc(-c2c[nH]c3ncc(F)cc23)ncc1F)C1CCC1	780 nM	–	–
CC(C)(C)[C@@H](CC(=O)O)Nc1nc(-c2c[nH]c3ncc(Cl)cc23)ncc1F	23 nM	< 3 nM	–
CC(C)(C(CC(=O)O)Nc1nc(-c2c[nH]c3ncc(F)cc23)ncc1F)C(F)(F)F (racemic)	520 nM	–	–
CCOC(=O)C1=C[C@@H](OC(CC)CC)[C@H](NC(C)=O)[C@@H](N)C1	–	–	Activity (Influenza A virus [8]): inactive
CCC(CC)C(CC(=O)O)Nc1nc(-c2c[nH]c3ncc(F)cc23)ncc1F (racemic)	340 nM	–	–
CC1([C@@H](CC(=O)O)Nc2nc(-c3c[nH]c4ncc(F)cc34)ncc2F)CC1	670 nM	–	–
CC(C)(C)[C@@H](CC(=O)O)Nc1nc(-c2c[nH]c3ncc(F)cc23)ncc1F	30 nM	3 nM	clearance [9]: 8 mL/min/kg; half-life [10]: 9.9 h; AUC [11]: 3300 ng·h/mL; AUC [3]: 7200 ng·h/mL; Cmax [4]: 11800 ng/mL; EC50 (Influenza A virus [12]): 9 nM; EC50 (Influenza A virus [13]): 14 nM; EC50 (Influenza A virus [14]): 19 nM; EC50 (Influenza A virus [15]): 4 nM; EC50 (Influenza A virus [16]): 4 nM; Activity (Influenza A virus [7]): Active; Activity [17]: Non-Toxic
